Test results: ChEMBL document CHEMBL3804777, “Identification and Preclinical Pharmacology of BMS-986104: A Differentiated S1P1 Receptor Modulator in Clinical Trials” (ACS Med Chem Lett, 2016)
Activity calls are given as the source filed them. The rule behind the calls is not given here.

What was measured:
Mus musculus [1] = assay: Pulmonary toxicity in BALB/c mouse assessed as BAL protein levels at 30 mg/kg, po after 24 by hematology analysis (reference value: 8.2 to 8.3 mg/dL); assay type: organism-based; settings: in vivo
Blood [2] = assay: Drug metabolism in BALB/c mouse blood assessed as formation of phosphate ester metabolite at 10 mg/kg administered through oral gavage after 24 hrs by LC/MS/MS analysis; assay type: ADME, organism-based; settings: in vivo
Outline: (§1)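 Mouse PK study: alcohol prodrug given orally at 10 mg/kg, and formation of the phosphate metabolite in blood measured.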

Mus musculus [3] = assay: Reduction in colon inflammation in SCID mouse with CD45RBhiCD4+ T-cell transfer-induced colitis model of inflammatory bowel disease at 1 or 5 mg/kg, po dosed every other day for 5 weeks by H and E staining method; assay type: functional, organism-based
Outline: (§2)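 CD45RBhiCD4+ T-cell transfer colitis in mice; oral alternate-day dosing for 5 weeks, compared with vehicle. Read-outs: body weight, colon length, histological colon inflammation and tissue damage, and colon gene expression by RT-PCR (IFN-γ, IL-2, CD4, B220, CD11b, Fcgr4, Ifit1, OASL2).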

[4] = Volume of distribution at steady state in mouse at 0.5 mg/kg, iv; assay type: ADME, organism-based; settings: in vivo, read-out: Vdss
Mus musculus [5] = assay: Reduction in lymphocyte level in BALB/c mouse assessed as blood lymphocyte level at 10 mg/kg, po after 24 hrs by hematology analysis (reference value: 5.13 to 8.02 10^3/mm3); assay type: functional
Mus musculus [6] = assay: Reduction in IFNgamma gene expression in SCID mouse with CD45RBhiCD4+ T-cell transfer-induced colitis model of inflammatory bowel disease at 1 mg/kg, po dosed daily for 5 weeks by RT-PCR method; assay type: functional; design: scale not given: the % may be the effect or the level left; settings: in the assay text read “dosed on alternate days” for “dosed daily”
[7] = Plasma clearance in mouse at 0.5 mg/kg, iv; assay type: ADME, organism-based
Mus musculus [8] = assay: Reduction in colon tissue damage in SCID mouse with CD45RBhiCD4+ T-cell transfer-induced colitis model of inflammatory bowel disease at 1 or 5 mg/kg, po dosed every other day for 5 weeks by H and E staining method; assay type: functional, organism-based; outline: as §2
Mus musculus [9] = assay: Reduction in CD4 gene expression in SCID mouse with CD45RBhiCD4+ T-cell transfer-induced colitis model of inflammatory bowel disease at 1 mg/kg, po dosed daily for 5 weeks by RT-PCR method; assay type: functional; design: scale not given: the % may be the effect or the level left; settings: in the assay text read “dosed on alternate days” for “dosed daily”
Mus musculus [10] = assay: Reduction in Fcgr4 gene expression in SCID mouse with CD45RBhiCD4+ T-cell transfer-induced colitis model of inflammatory bowel disease at 1 mg/kg, po dosed daily for 5 weeks by RT-PCR method; assay type: functional; design: scale not given: the % may be the effect or the level left
Outline: (§3)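 CD45RBhiCD4+ T-cell transfer colitis in mice; oral dosing at 1 mg/kg/day for 5 weeks, compared with vehicle. Read-outs: body weight, colon length, and colon gene expression by RT-PCR (IFN-γ, IL-2, CD4, B220, CD11b, Fcgr4, Ifit1, OASL2).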

Mus musculus [11] = assay: Reduction in body weight loss in SCID mouse with CD45RBhiCD4+ T-cell transfer-induced colitis model of inflammatory bowel disease at 1 or 5 mg/kg, po dosed every other day for 5 weeks; assay type: functional, organism-based; outline: as §2
[12] = Oral bioavailability in mouse at 1 mg/kg; assay type: ADME, organism-based; settings: in vivo
Mus musculus [13] = assay: Reduction of blood lymphocyte level in BALB/c mouse at 1 mg/kg administered through oral gavage after 24 hrs by hematology analysis; assay type: functional; design: scale not given: the % may be the effect or the level left
Outline: (§4)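 Mice given a single oral 1 mg/kg dose; circulating lymphocytes counted 24 h later as the pharmacodynamic marker.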

Mus musculus [14] = assay: Reduction in CD11b gene expression in SCID mouse with CD45RBhiCD4+ T-cell transfer-induced colitis model of inflammatory bowel disease at 1 mg/kg, po dosed daily for 5 weeks by RT-PCR method; assay type: functional; design: scale not given: the % may be the effect or the level left; settings: in the assay text read “dosed on alternate days” for “dosed daily”
Mus musculus [15] = assay: Reduction in B220 gene expression in SCID mouse with CD45RBhiCD4+ T-cell transfer-induced colitis model of inflammatory bowel disease at 1 mg/kg, po dosed daily for 5 weeks by RT-PCR method; assay type: functional; design: scale not given: the % may be the effect or the level left; settings: in the assay text read “dosed on alternate days” for “dosed daily”
Mus musculus [16] = assay: Pulmonary toxicity in BALB/c mouse assessed as BAL protein levels at 10 mg/kg, po after 24 by hematology analysis (reference value: 8.2 to 8.3 mg/dL); assay type: organism-based; settings: in vivo
Mus musculus [17] = assay: Reduction in IL2 gene expression in SCID mouse with CD45RBhiCD4+ T-cell transfer-induced colitis model of inflammatory bowel disease at 1 mg/kg, po dosed daily for 5 weeks by RT-PCR method; assay type: functional; design: scale not given: the % may be the effect or the level left; settings: in the assay text read “dosed on alternate days” for “dosed daily”
Mus musculus [18] = assay: Pulmonary toxicity in BALB/c mouse assessed as BAL protein levels at 0.5 mg/kg, po after 24 by hematology analysis (reference value: 8.2 to 8.3 mg/dL); assay type: organism-based; settings: in vivo
[19] = Drug metabolism in BALB/c mouse whole blood assessed as whole blood phosphate area ratio at 10 uM after 4 hrs by LC/MS/MS analysis; assay type: ADME, tissue-based
Outline: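 Mouse whole blood incubated with the amino-alcohol prodrug; phosphorylated product measured by LC/MS/MS after 4 h to give the relative extent of phosphate ester formation.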

Mus musculus [20] = assay: Reduction in Ifit1 gene expression in SCID mouse with CD45RBhiCD4+ T-cell transfer-induced colitis model of inflammatory bowel disease at 1 mg/kg, po dosed daily for 5 weeks by RT-PCR method; assay type: functional; design: scale not given: the % may be the effect or the level left; outline: as §3
Mus musculus [21] = assay: Reduction in lymphocyte level in BALB/c mouse assessed as blood lymphocyte level at 30 mg/kg, po after 24 hrs by hematology analysis (reference value: 5.13 to 8.02 10^3/mm3); assay type: functional
Mus musculus [22] = assay: Reduction in blood lymphocyte level in BALB/c mouse at 1 mg/kg, po after 24 hrs by hematology analysis; assay type: functional, organism-based; outline: as §4
Mus musculus [23] = assay: Reduction in lymphocyte level in BALB/c mouse assessed as blood lymphocyte level at 0.5 mg/kg, po after 24 hrs by hematology analysis (reference value: 5.13 to 8.02 10^3/mm3); assay type: functional
Mus musculus [24] = assay: Reduction in OASL2 gene expression in SCID mouse with CD45RBhiCD4+ T-cell transfer-induced colitis model of inflammatory bowel disease at 1 mg/kg, po dosed daily for 5 weeks by RT-PCR method; assay type: functional; design: scale not given: the % may be the effect or the level left; outline: as §3
Blood [25] = assay: Drug metabolism in BALB/c mouse blood assessed as formation of phosphate metabolite at 1 mg/kg administered through oral gavage after 24 hrs by LC/MS/MS analysis; assay type: ADME, organism-based; settings: in vivo
Outline: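 Single oral 1 mg/kg dose in mice; phosphate level in blood determined at 24 h postdose.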

Mus musculus [26] = assay: Induction of colon length shortening in SCID mouse with CD45RBhiCD4+ T-cell transfer-induced colitis model of inflammatory bowel disease at 1 or 5 mg/kg, po dosed every other day for 5 weeks; assay type: functional, organism-based; outline: as §2
Blood [27] = assay: Drug metabolism in BALB/c mouse blood assessed as formation of phosphate ester metabolite at 10 mg/kg administered through oral gavage after 4 hrs by LC/MS/MS analysis; assay type: ADME, organism-based; settings: in vivo; outline: as §1

CCCCCC[C@@H]1CCc2cc([C@H]3CC[C@](N)(CO)C3)ccc2C1 [BMS-986104]
Activity (Mus musculus [1]): 10 mg/dL | Drug metabolism (Blood [2]): 202 nM | Activity (Mus musculus [3]): Dose-dependent effect | Vd [4]: 60 L/kg | Activity (Mus musculus [5]): 0.51 ×10³ /mm3 | Activity (Mus musculus [6]): 45% | clearance [7]: 20 mL/min/kg | Activity (Mus musculus [8]): Dose-dependent effect | Activity (Mus musculus [9]): 51% | Activity (Mus musculus [10]): 50% | inhibition (Mus musculus [11]): Dose-dependent effect | bioavailability [12]: 65% | Activity (Mus musculus [13]): 88% | Activity (Mus musculus [14]): 41% | Activity (Mus musculus [15]): 47% | Activity (Mus musculus [16]): 8.25 mg/dL | Activity (Mus musculus [17]): 63% | Activity (Mus musculus [18]): 7.67 mg/dL | Ratio [19]: 0.6 | Activity (Mus musculus [20]): 42% | Activity (Mus musculus [21]): 0.52 ×10³ /mm3 | Activity (Mus musculus [22]): Active | Activity (Mus musculus [23]): 1.65 ×10³ /mm3 | Activity (Mus musculus [24]): 41% | Drug metabolism (Blood [25]): 27 nM | Activity (Mus musculus [26]): Dose-dependent effect | Drug metabolism (Blood [27]): 41 nM
